Compound activity: PubChem, several laboratories
Compounds with a hit are over-represented: about 5.5% of the library has one in this group of screens.
KCC2 mod: KCC2 cotransporter modulators, thallium flux, primary screen, cell-based, HEK293 KCC2, FluoZin-2 fluorescence, MLSMR; KCC2 cells, thallium flux FluoZin-2 fluorescence; B-score of Tl+ flux slope (higher = more flux/activation; lower = inhibition) at 10 µM; 190,000 tested, 2.2% active;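 active means thallium flux slope and its plate-corrected score both differing from the plate sample mean at a set confidence after two filtering rounds, in either direction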;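 further: slope of fluorescence scaled to starting intensity during 10 to 20 s after thallium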
STAT1 blocker: STAT1 signaling inhibitors, primary screen, cell-based, HTS, luciferase reporter; NIH 3T3 STAT1-luciferase reporter, IFN-gamma, luminescence; inhibition, % at 5.5 µM; 200,000 tested, 0.35% active;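 active means inhibition above a set limit, the mean inhibition across all tested compounds plus 3 SD, cut at about 34% in these data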
STAT3 inh: IL-6 driven STAT3 reporter inhibitors, primary screen, U3A cells, luciferase, luminescence, MLSCN library. IL-6 STAT3-luciferase reporter; host cell line lacks STAT1. inhibition, % at 5.5 µM. 190,000 tested, 0.89% active. AID 862, 2007;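 active means inhibition above the mean inhibition across all screened compounds plus 3 SD, cut at about 44% in these data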
STAT3 activator: IL-6 driven STAT3 reporter potentiators, primary screen, U3A cells, luciferase, luminescence, MLSCN library. IL-6 STAT3-luciferase reporter; 100% = signal with IL-6 EC80 alone. activation (% of control), % at 5.6 µM. 190,000 tested, 0.91% active. AID 871, 2007;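 active means activation above the screen-wide mean of compound activation plus 3 SD, cut at about 130% in these data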
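Material: STAT3-luciferase reporter U3A cells. Controls: IL-6-treated wells, 100% activation. Read-out: % activation versus median of IL-6-stimulated wells. Probe or stimulus: IL-6 stimulus at 33 ng/mL final. Timing: compound 1 h, then IL-6 6 h at 37 °C. Signal: reporter luminescence signal.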
STAT1 activator: STAT1 signaling activators, primary screen, cell-based, HTS, luciferase reporter. NIH 3T3 STAT1-luciferase reporter, IFN-gamma, luminescence; 100% = IFN-gamma alone, no compound. activation (% of control), % at 5.5 µM. 200,000 tested, 2.6% active. AID 932, 2007;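 active means activation above the screen-wide mean activation plus 3 SD, cut at about 130% in these data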
HSV replic up: enhancers of HSV replication in host cells, fold increase, host cell viability | 220,000 tested, 0.005% active | AID 1956, 2009 | HSV replication augmentation in cells | maximum fold increase; in the data active means maximum fold increase above about 1.5; inconclusive means no clear call, values can overlap the other calls; tested in PC3 cells
KCC2 secondary: KCC2 modulators in sodium-free buffer, confirmation, cell-based, HEK293 KCC2, thallium flux, secondary assay. FluoZin2 fluorescence; stronger effect = higher value. normalised thallium flux (F/F0 slope) at 10 µM. shares compounds with KCC2 mod. 3,700 tested, 15% active;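 active means thallium flux slope above the same plate's solvent-only control mean plus 3 SD; inconclusive means the two replicate wells disagree; inactive means no significant difference from solvent-only control wells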
KCC2 bumet counter: thallium flux persisting under bumetanide in KCC2 cells, confirmation, counter-screen for KCC2 modulator project, cell-based, HEK293 KCC2, FluoZin2, secondary assay 3 | shares compounds with KCC2 mod | HEK293-KCC2 + bumetanide/ouabain; stronger effect = higher value | normalized thallium flux at 10 µM | 3,700 tested, 49% active;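 active means thallium entry rate above the same plate's blocked-transporter control wells by more than 3 SD; inconclusive means the two repeat wells disagree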;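 further: raw slope of fluorescence over initial fluorescence between 10 and 20 s after thallium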
KCC2 sec2: KCC2 modulators without ouabain present, confirmation, cell-based, HEK293 KCC2, thallium flux, FluoZin2, secondary assay 2; thallium flux FluoZin2 fluorescence; actives lie on both sides; F/F0 rise rate, 10–20 s post-thallium; AID 1715, 2009; 3,700 tested, 23% active; normalized thallium flux at 10 µM; shares compounds with KCC2 mod;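 active means thallium flux slope more than 3 SD above or below the plate's solvent-only control mean, mostly below; inconclusive means the two repeat wells disagreed; inactive means no significant shift from solvent-only controls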
HEK counter1: thallium flux modulation in parental HEK cells, confirmation, counter-screen for KCC2 modulator project, cell-based, counterscreen 1; HEK293 parental cells, thallium flux FluoZin2, ouabain; baseline-ratio fluorescence slope, 10–20 s after thallium; AID 1716, 2009; shares compounds with KCC2 mod; 3,700 tested, 46% active; thallium flux rate (normalised fluorescence) at 10 µM;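 active means thallium flux rate significantly above the same plate's solvent-only control wells, beyond their mean plus 3 SD; inconclusive means the two replicate wells gave conflicting results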
KCC2 retest ouab: KCC2 inhibitors and activators, ouabain retest, confirmation, HEK-KCC2 cells; raw Tl+ flux slope (below DMSO = inhibition, above = activation) at 10 µM; shares compounds with KCC2 mod; 3,700 tested, 48% active; HEK293-KCC2, thallium flux FluoZin2 fluorescence; bidirectional: low = inhibitor, high = activator; AID 1717, 2009;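 active means thallium flux slope beyond 3 SD from same-plate DMSO control mean in most replicates, usually higher, sometimes lower; inconclusive means repeat tests gave conflicting results; inactive means no significant difference from controls in most replicates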;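 further: slope of initial-normalized fluorescence between seconds 10 and 20 after thallium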
HEK counter2: native HEK Tl+ uptake effects, second counter-screen – HEK cells, counterscreen 2, counter-screen for KCC2 modulator project, confirmation; shares compounds with KCC2 mod; HEK293 parental, thallium flux FluoZin-2 fluorescence slope; thallium flux slope at 10 µM; 3,700 tested, 33% active; AID 1718, 2009;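 active means thallium flux slope above the same plate's solvent-control mean plus 3 SD in both duplicate wells; inconclusive means duplicate wells that disagreed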;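 further: run without ouabain in cells lacking the KCC2 cotransporter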
Hits are given with their value; 0 = inactive; ? = inconclusive; - = no result given.

SMILES	KCC2 mod	STAT1 blocker	STAT3 inh	STAT3 activator	STAT1 activator	HSV replic up	KCC2 secondary	KCC2 bumet counter	KCC2 sec2	HEK counter1	KCC2 retest ouab	HEK counter2
O=C(C1CCCN(S(=O)(=O)c2cccs2)C1)N1CCc2ccccc2C1 (centres undefined)	-3.04	0	0	0	0	0	0	0	0	0	0.0156	0
CC1=NNC(=O)/C1=C\c1cn(-c2ccccc2)nc1-c1ccccc1	0	0	0	0	0	0	-	-	-	-	-	-
Cc1ccc2[nH]c(-c3ccccc3)cc(=O)c2c1	0	0	0	0	0	0	-	-	-	-	-	-
CN1C(C(=O)NCc2cccc(Br)c2)CC2Cn3c(nc4cc(Cl)c(Cl)cc43)C21 (centres undefined)	-3.4	-	-	-	-	0	0	0	0	0	0	0
S=C(Nc1ccccc1)Nc1nc2ccccc2n1CCOc1ccc(Br)cc1	3.39	0	0	0	0	0	0	0.0316	0	0.0101	0	?
COc1ccc([C@@H]2Sc3ccccc3N(CCN(C)C)C(=O)[C@@H]2OC(C)=O)cc1	4.4	0	0	0	0	0	0	0	0	0	0	0
COc1ccccc1/C=C/C=N/n1c(-c2ccc(F)cc2)n[nH]c1=S	5.3	-	-	-	-	0	0	0.015	0	0.011	0	0
Nc1c(C(=O)OCC(=O)NCc2ccccc2)[nH]c(=O)[nH]c1=O	0	-	-	-	-	0	-	-	-	-	-	-
S=C(c1ccc(-c2cccc(Cl)c2)o1)N1CCOCC1	0	0	0	0	0	0	-	-	-	-	-	-
CCc1ccc(Nc2nnc(SCC(=O)Nc3cccc(S(=O)(=O)NC4=NCCCCC4)c3)s2)cc1	-7.4	0	0	0	0	0	0	0.0078	0.026	0	0.011	0
O=C1OC(Cc2ccccn2)C(O)=C1C1=NCCCN1 (centres undefined)	0	0	0	0	0	0	-	-	-	-	-	-
Cn1c(NCCCO)nc2c1c(=O)n(Cc1ccccc1F)c(=O)n2C	0	0	0	0	0	0	0	?	0	0	0	0
CCOc1ccc(CC(=O)Nc2ccc(-c3ccc4nnc(C)n4n3)cc2)cc1	0	0	0	0	0	0	-	-	-	-	-	-
CCc1cc(C(=O)NNC(=S)NCC2CCCO2)cs1 (centres undefined)	0	0	0	0	0	0	-	-	-	-	-	-
